“Also recorded” adds a separate entry of the source.
Assay: SAD study, safety and tolerability
Format: in vivo, human
Settings: for Pain in extremity, number of subjects (%) / Proteinuria, number of subjects (%) / Subjects with any TEAEs, number of subjects (%) / Syncope, number of subjects (%) / Abdominal discomfort, number of subjects (%) / Cough, number of subjects (%) / Eye swelling, number of subjects (%) / Face injury, number of subjects (%) / Headache, number of subjects (%) / Hot flush, number of subjects (%) / Hyperbilirubinemia, number of subjects (%) / Hypoesthesia, number of subjects (%) / Influenza, number of subjects (%): N=6
In short: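 SAD cohorts were 6 active and 2 placebo healthy males given a single oral dose, with 2 sentinel subjects dosed at least 24 h before the rest. Confinement ran day −1 to day 3, with outpatient visits on days 4 and 7 and follow-up on day 14. Safety covered vital signs, clinical labs, 12-lead ECG, physical exams, and reported or observed AEs, coded with MedDRA 19.1. Counts are subjects with AEs, % of the safety population. Placebo subjects were pooled.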

## Cc1nn(Cc2ccc(Br)cc2)c(C)c1NC(=O)CSc1ccccc1 [KM-819]
Single 10 mg, young
  Pain in extremity, number of subjects (%): 0
  Proteinuria, number of subjects (%): 0
  Subjects with any TEAEs, number of subjects (%): 2 (33.3)
  Syncope, number of subjects (%): 0
Single 30 mg, young
  Abdominal discomfort, number of subjects (%): 0
  Cough, number of subjects (%): 0
  Eye swelling, number of subjects (%): 0
  Face injury, number of subjects (%): 0
  Headache, number of subjects (%): 0
  Hot flush, number of subjects (%): 0
  Hyperbilirubinemia, number of subjects (%): 0
  Hypoesthesia, number of subjects (%): 0
  Influenza, number of subjects (%): 0
  Pain in extremity, number of subjects (%): 1 (16.7)
  Proteinuria, number of subjects (%): 0
  Subjects with any TEAEs, number of subjects (%): 2 (33.3)
  Syncope, number of subjects (%): 1 (16.7)
Single 100 mg, young
  Abdominal discomfort, number of subjects (%): 0
  Cough, number of subjects (%): 0
  Eye swelling, number of subjects (%): 0
  Face injury, number of subjects (%): 0
  Headache, number of subjects (%): 0
  Hot flush, number of subjects (%): 0
  Hyperbilirubinemia, number of subjects (%): 1 (16.7)
  Hypoesthesia, number of subjects (%): 1 (16.7)
  Influenza, number of subjects (%): 0
  Pain in extremity, number of subjects (%): 0
  Proteinuria, number of subjects (%): 1 (16.7)
  Subjects with any TEAEs, number of subjects (%): 2 (33.3)
  Syncope, number of subjects (%): 0
Single 200 mg, elderly
  Abdominal discomfort, number of subjects (%): 0
  Cough, number of subjects (%): 0
  Eye swelling, number of subjects (%): 0
  Face injury, number of subjects (%): 1 (16.7)
  Headache, number of subjects (%): 2 (33.3)
  Hot flush, number of subjects (%): 1 (16.7)
  Hyperbilirubinemia, number of subjects (%): 0
  Hypoesthesia, number of subjects (%): 0
  Influenza, number of subjects (%): 0
  Pain in extremity, number of subjects (%): 0
  Proteinuria, number of subjects (%): 0
  Subjects with any TEAEs, number of subjects (%): 2 (33.3)
  Syncope, number of subjects (%): 0
Single 200 mg, young
  Abdominal discomfort, number of subjects (%): 1 (16.7)
  Cough, number of subjects (%): 0
  Eye swelling, number of subjects (%): 0
  Face injury, number of subjects (%): 0
  Headache, number of subjects (%): 0
  Hot flush, number of subjects (%): 0
  Hyperbilirubinemia, number of subjects (%): 0
  Hypoesthesia, number of subjects (%): 0
  Influenza, number of subjects (%): 0
  Pain in extremity, number of subjects (%): 0
  Proteinuria, number of subjects (%): 0
  Subjects with any TEAEs, number of subjects (%): 1 (16.7)
  Syncope, number of subjects (%): 0
Single 400 mg, young
  Abdominal discomfort, number of subjects (%): 0
  Cough, number of subjects (%): 0
  Eye swelling, number of subjects (%): 0
  Face injury, number of subjects (%): 0
  Headache, number of subjects (%): 0
  Hot flush, number of subjects (%): 0
  Hyperbilirubinemia, number of subjects (%): 0
  Hypoesthesia, number of subjects (%): 0
  Influenza, number of subjects (%): 0
  Pain in extremity, number of subjects (%): 0
  Proteinuria, number of subjects (%): 0
  Subjects with any TEAEs, number of subjects (%): 0
  Syncope, number of subjects (%): 0
Single or multiple doses
  overall safety and tolerability: generally well tolerated; also recorded: no remarkable or significant safety concerns; also recorded: safe and well tolerated
